Assay outcomes deposited in PubChem BioAssay by Johns Hopkins Ion Channel Center.
Rows were chosen to be rich in hits. Some 3.5% of all compounds tested hit in one or more screens of this group.
MrgX1 ag: activates human MrgX1 receptor signaling; Q96LB2; MrgX1-HEK293 cells, Fluo-4 calcium fluorescence, agonist mode; hits give high values; B-score at 10 µM; actives 0.44% (n = 310,000); AID 588627;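 active = calcium response B-score plate-corrected fluorescence ratio at least 3 library SD, with starting fluorescence B-score inside 5 SD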
Target sequence (Q96LB2 whole entry, looked up): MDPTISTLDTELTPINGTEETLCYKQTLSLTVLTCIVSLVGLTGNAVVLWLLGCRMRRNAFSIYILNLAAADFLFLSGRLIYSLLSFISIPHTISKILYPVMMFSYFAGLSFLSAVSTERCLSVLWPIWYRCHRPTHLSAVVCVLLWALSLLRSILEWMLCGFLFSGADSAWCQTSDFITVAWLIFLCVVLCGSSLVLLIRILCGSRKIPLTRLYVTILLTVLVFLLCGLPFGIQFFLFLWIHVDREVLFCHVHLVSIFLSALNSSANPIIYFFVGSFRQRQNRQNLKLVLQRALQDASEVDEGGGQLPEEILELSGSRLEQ
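Material: MrgX1-expressing HEK293 cells; input: 15,000 cells per well; doses: test compound given as first of three sequential additions; schedule: overnight plating before 1 h dye loading; technique: Fluo-4 NW calcium-flux fluorescence, kinetic read; evaluation: baseline-normalised fluorescence change ratio, B-scored; control set: plate-wise positive and negative controls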
MrgX1 allo act: allosterically activates human MrgX1 receptor signaling | Q96LB2 | MrgX1-HEK293, Fluo-4 calcium flux, FDSS; hits give high values | B-score at 10 µM | actives 0.63% (n = 310,000) | AID 588675;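 active = plate-corrected calcium response at least 3 library SD above typical, normal starting fluorescence, not activating the receptor alone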;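 also: compound read alongside a low EC10 to EC30 dose of BAM8-22 agonist; peak minus trough fluorescence over baseline measured at the second addition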
RGS4 inh: inhibitors of human RGS4; P49798; HEK293 M3R/RGS4 inducible, Fluo-4 calcium flux; hits give high values; triggered by carbachol at its EC20; B-score at 10 µM; actives 0.45% (n = 310,000); AID 463165;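 active = B-score, a plate-corrected calcium signal, over three deviations above library mean, with baseline fluorescence within five deviations of library mean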;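 also: RGS4 expression induced by doxycycline in cells with stable M3 receptor; B-score is computed from the integrated fluorescence ratio over baseline after carbachol; higher B-score means a larger calcium signal and so more RGS4 inhibition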
Target sequence (P49798 whole entry, looked up): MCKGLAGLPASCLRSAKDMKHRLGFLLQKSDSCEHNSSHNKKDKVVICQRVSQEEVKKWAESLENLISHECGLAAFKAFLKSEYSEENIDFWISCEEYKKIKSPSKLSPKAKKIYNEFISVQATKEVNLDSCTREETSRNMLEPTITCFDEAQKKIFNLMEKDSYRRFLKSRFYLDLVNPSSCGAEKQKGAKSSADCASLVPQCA
RGS4 act: RGS4 potentiation or activation; B-score at 10 µM; HEK293 M3R/inducible RGS4, carbachol calcium flux Fluo4; hits give low values; actives 0.92% (n = 310,000);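 active = B-score of the integrated calcium signal more than 4 SD below the library mean, with starting fluorescence not abnormally high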;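 also: negative B-score means reduced calcium response which marks RGS4 activation or potentiation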
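System – HEK293 FlpIn-TREx cells, stable M3R, doxycycline-inducible RGS4 · Reagent – ECmax carbachol challenge · Times – compound preincubation 20 min at room temperature before agonist · Technique – Fluo4 fluorescence kinetic imaging of calcium · Measure – B score of integrated Fluo4 ratio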
MrgX1 antag: antagonists of human MrgX1 receptor; MRGX1-HEK293 calcium flux, Fluo-4, BAM8-22 antagonism; hits give low values; B-score at 10 µM; actives 1.3% (n = 310,000); AID 588676;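 active = calcium-response B-score plate-corrected more than 3 library SD below zero, starting fluorescence within 5 deviations, no agonist response on first addition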;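 also: peak minus trough fluorescence over baseline after final BAM8-22 challenge near maximal dose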
Large screens that a line does not name were inactive.

O=C(CN1CCCCCC1)Nc1ccccc1Oc1ccccc1	RGS4 act -7.2
O=C1N/C(=N\S(=O)(=O)Cc2ccccc2)S/C1=C/c1cc([N+](=O)[O-])ccc1O	none
Cc1ccc(NC(=O)/C(C#N)=C(\N)C(Cl)(Cl)Cl)nc1	MrgX1 ag 27.7
O=C(NCCc1c[nH]c2ccccc12)c1ccc(F)cc1F	none
COc1ccc(-n2ncc3c2CC(C)(C)CC3NC(=O)c2ccnn2C)cc1 (configuration not stated)	none
Cc1ccc(C(=O)Nc2ncc([N+](=O)[O-])s2)cc1	MrgX1 antag -4.5
Cc1occc1C(=O)NNC(=S)NCc1ccc(Cl)cc1	none
COc1ccccc1N(CC(=O)NCCSCc1cccc(C)c1)S(=O)(=O)c1ccccc1	RGS4 act -8.58
CCCn1c(N2CCN(Cc3cccc(C)c3)CC2)nc2c1c(=O)[nH]c(=O)n2C	none
COc1ccccc1/C=N/NC(=O)NC12CC3CC(CC(C3)C1)C2	none
O=C(CNS(=O)(=O)c1ccc([N+](=O)[O-])cc1)N/N=C\c1ccc(O)cc1	MrgX1 allo act 9.1, MrgX1 antag -6.1
O=C(O)c1ccccc1N/N=C/c1cc(Br)cc(Br)c1O	MrgX1 antag -6.4
CC(C)CNC(=O)c1ccc2c(c1)C(=O)N(C1CCCCC1)C2=O	none
COc1cccc(N(CC(=O)NCCSCc2ccco2)S(=O)(=O)c2ccccc2)c1	MrgX1 allo act 7.16
O=C1/C(=C/c2ccccn2)SC(=S)N1NS(=O)(=O)c1ccccc1	MrgX1 allo act 8.9, MrgX1 antag -5.3
O=C(CCc1ccc(Oc2cc([N+](=O)[O-])cc([N+](=O)[O-])c2)cc1)N1CCCCCC1	RGS4 act -10
COc1ccc(OCCn2cc(/C=N/NC(=O)c3ccncc3)c3ccccc32)cc1	MrgX1 allo act 7.16
CC(=O)N1CCN(Cc2nc(C(c3ccccc3)c3ccccc3)no2)CC1	RGS4 act -7.5
CCOc1ccc2nc(NC(=O)C3=NN(c4ccccc4)C(=O)CC3)sc2c1	none
CN1C(=O)S/C(=C/c2cccnc2)C1=O	none
COc1ccc(C(=O)NCCCn2ccnc2)cc1	none
Clc1ccc2c(NCc3ccccc3)ccnc2c1	MrgX1 ag 31.9
Cc1cc(C)c2cc3c(N)c(C(=O)N4CCc5ccccc5C4)sc3nc2c1	RGS4 act -8, MrgX1 antag -8.5
CCOC(=O)c1c(N2C(=O)Nc3ccccc3N2O)sc2c1CCCCC2	MrgX1 ag 34.6
COc1ccc(OCC(=O)Nc2ccc(N3CCN(Cc4ccccc4F)CC3)cc2)cc1	none
Cc1ccc(CN(Cc2cc3cccc(C)c3[nH]c2=O)C(=S)NCCCN(C)C)cc1	MrgX1 allo act 9.71
OCC(O)C(O)C(O)C(O)c1nc2ccccc2[nH]1 (configuration not stated)	none
CC(Oc1ccc(Cl)cc1)C(=O)NNC(=S)NC(=O)c1ccco1 (configuration not stated)	MrgX1 ag 90
Cc1sc2ncnc(NCC(O)c3ccc([N+](=O)[O-])cc3)c2c1C (configuration not stated)	MrgX1 antag -5
Fc1ccc2[nH]c3c(c2c1)CN(C(=S)NCc1ccccc1)CC3	none
O=C(NCc1cccnc1)c1ccc(-c2ccccc2[N+](=O)[O-])o1	MrgX1 antag -5.9
C=C1C(=O)O[C@H]2[C@H]1[C@@H](O)CC(=C)[C@@H]1CC(=O)[C@@H](C)[C@H]21	RGS4 inh 6.7
CSc1nc(NCc2ccco2)c2c3c(sc2n1)CN(C)CC3	RGS4 act -7.68, MrgX1 antag -4.7
COc1ccc(CNC(=O)C2CC(=O)N(C3CCCCC3)C2)cc1 (configuration not stated)	none
O=C(C1CCC(=O)N(C2CCCC2)C1)N1CCC(Oc2ccccc2Cl)CC1 (configuration not stated)	none
Cc1ccc(/C=C2\SC(N3CCN(C(c4ccccc4)c4ccccc4)CC3)=NC2=O)o1	RGS4 act -9.4
COc1ccc(C2=NOC(Cn3nc(C(=O)NCC4CC4)cc3-c3ccccc3)C2)cc1 (configuration not stated)	MrgX1 allo act 7.89
O=C(Nc1ccc(Cl)cc1)C1CCN(C(=O)c2ccco2)CC1	none
CCOCCCNC(=O)C1CCN(Cc2ccc(OCc3ccccc3)c(OC)c2)CC1	none
Cc1cccc(NC2=NC(=S)N(c3cccc(C(=O)O)c3)C23CCCCC3)c1	none
Cc1ccc2cc(C3CC(c4ccco4)=NN3S(=O)(=O)c3ccccc3)c(Cl)nc2c1 (configuration not stated)	MrgX1 ag 37.8
CCOc1ccc(CC(=O)NNC(=S)Nc2ccc(OC)c(OC)c2)cc1	none
CCOc1ccc(OCC)c(NC(=O)CSc2nc3cccnc3n2C)c1	none
Cc1cccc(N(CC(O)CON=C2c3ccccc3-c3ccccc32)S(C)(=O)=O)c1 (configuration not stated)	MrgX1 antag -4.9
Cc1ccc(C(=O)OCC(=O)Nc2sc3c(c2C#N)CCCC3)cc1NC(=O)c1ccco1	RGS4 act -7.5
CC(C)(C)c1ccc(OCC(=O)NNC(=O)CCc2ccccc2)cc1	none
O=C(NCCc1ccccc1)c1cc(-c2ccccc2)c(N2CCOCC2)s1	none
CC[n+]1ccccc1/C=C1\Sc2ccc(C)cc2N1C	MrgX1 antag -8.4
Cc1[nH]ccc(=O)c1Cc1c(Cl)cccc1Cl	none
O=C(O)CCCCCN1C(=O)/C(=C/c2ccncc2)SC1=S	MrgX1 ag 32.1
CC1=N/C(=C\c2ccc([N+](=O)[O-])cc2)C(=O)N1c1ccc(F)cc1F	MrgX1 allo act 16.9
COc1cc(C(CC(=O)Nc2cccc(C)n2)N2Cc3ccccc3C2=O)cc(OC)c1OC (configuration not stated)	none
CCOc1cc(-c2nnc(NC(=O)c3ccco3)o2)cc(OCC)c1OCC	MrgX1 antag -4.9
CCOC(=O)c1c(NC(=O)COC(=O)c2ccc(O)cc2)sc(C(=O)NC)c1C	none
COC(=O)c1cc(C(=O)c2cc(F)ccc2O)cn2c(=O)c3c(C)c(C)sc3nc12	RGS4 act -7, MrgX1 antag -4.7
Cc1cccc2cc(/C=C/C(=O)c3ccco3)c(Cl)nc12	none
Cc1ccccc1-c1oc(C)c(C)[n+]1[O-]	MrgX1 allo act 7.82
NC(=O)N1c2ccccc2C=Cc2ccccc21	none
COc1ccc(OC)c(Nc2nc(-c3cccs3)cs2)c1	none
CCCSc1n[nH]c(NC(C)=O)n1	none
Cc1cccn2c(=O)c(C(=O)NC3CCCCC3C)c(O)nc12 (configuration not stated)	none
Cc1ccc(/C=N/NC(=O)Cn2nccc2C)o1	none
COc1ccc(NC(=O)CS(=O)(=O)c2ccc(F)cc2)cc1	none
Cc1ccc(C(=O)CSc2nc3cccnc3n2C)cc1	none
